In brackets after ≈: the same amount, converted by molar mass.
Columns and labels:
Assay type in all cases: functional
Bacillus subtilis [1] = experiment: Antibacterial activity against Bacillus subtilis NCIM 2079 measured after 12 hrs; conditions: NCIM 2079, 12 h
Summary of the method: (§1)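 Bacteria grown in LB at 37 °C and 180 rpm to OD 1. Compounds added to wells, then 0.1% inoculum of 1 OD culture (620 nm). Growth read as OD at 620 nm after 8 h for gram-negative and after 12 h for gram-positive strains.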

Aspergillus niger = experiment: Antifungal activity against Aspergillus niger NCIM 1196 by standard agar method
Summary of the method: (§2)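 MICs determined by standard agar method; DMSO as solvent control.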

[2] = system: Mycobacterium tuberculosis; experiment: Growth inhibition of Mycobacterium bovis BCG ATCC 35743 at active stage measured after 8 days by nitrate reductase dye based two fold dilution method; conditions: BCG str. ATCC 35743, 192 h
Summary of the method: (§3)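 M. bovis BCG was grown in Dubos medium and assayed in Mycobacterium pheli minimal medium (pH 6.6), with compounds from DMSO stocks. Incubation lasted 8 days for active and 12 days for dormant cultures. Viability was read by nitrate reductase at 540 nm against cell-free blanks, with vehicle set as 100% growth. Primary screen was at 30, 10 and 3 µg/ml, in triplicate, mean ± SD. MIC was taken from dose-response curves.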

Staphylococcus aureus [3] = experiment: Antibacterial activity against of Staphylococcus aureus NCIM 2010 measured after 12 hrs; conditions: NCIM 2010, 12 h; summary of the method: as §1
Bacillus subtilis [4] = experiment: Growth inhibition of Bacillus subtilis NCIM 2079 at 10 ug/ml measured after 12 hrs relative to control; conditions: NCIM 2079, 12 h, read-out: GI; summary of the method: as §1
[5] = system: Mycobacterium tuberculosis; experiment: Growth inhibition of Mycobacterium tuberculosis H37Ra ATCC 25177 at dormant stage measured after 12 days by XTT dye based two fold dilution method; conditions: H37Ra ATCC 25177, 288 h
Summary of the method: (§4)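 MTB H37Ra was grown in Dubos medium, then exposed in Mycobacterium pheli minimal medium (pH 6.6) to compounds dissolved in DMSO. The assay ended on day 8 (active) or day 12 (dormant). Viable cells were measured by XTT reduction menadione assay at 470 nm, blank-corrected, relative to vehicle control. Triplicates were expressed as mean ± SD. MIC came from dose-response curves.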

[6] = system: Mycobacterium tuberculosis; experiment: Growth inhibition of Mycobacterium bovis BCG ATCC 35743 at dormant stage measured after 12 days by nitrate reductase dye based two fold dilution method; conditions: BCG str. ATCC 35743, 288 h; summary of the method: as §3
Staphylococcus aureus [7] = experiment: Growth inhibition of Staphylococcus aureus NCIM 2010 at 10 ug/ml measured after 12 hrs relative to control; conditions: NCIM 2010, 12 h, read-out: GI; summary of the method: as §1
[8] = Antifungal activity against Fusarium oxysporum NCIM 1332 by standard agar method; summary of the method: as §2
Pseudomonas fluorescens [9] = experiment: Growth inhibition of Pseudomonas fluorescens NCIM 2036 at 10 ug/ml measured after 8 hrs relative to control; conditions: NCIM 2036, 8 h, read-out: GI; summary of the method: as §1
[10] = system: Mycobacterium tuberculosis; experiment: Growth inhibition of Mycobacterium tuberculosis H37Ra ATCC 25177 at active stage measured after 8 days by XTT dye based two fold dilution method; conditions: H37Ra ATCC 25177, 192 h; summary of the method: as §4
Aspergillus flavus = experiment: Antifungal activity against Aspergillus flavus NCIM 539 by standard agar method; summary of the method: as §2
Pseudomonas fluorescens [11] = experiment: Growth inhibition of Pseudomonas fluorescens NCIM 2036 at 30 ug/ml measured after 8 hrs relative to control; conditions: NCIM 2036, 8 h, read-out: GI; summary of the method: as §1
Staphylococcus aureus [12] = experiment: Growth inhibition of Staphylococcus aureus NCIM 2010 at 3 ug/ml measured after 12 hrs relative to control; conditions: NCIM 2010, 12 h, read-out: GI; summary of the method: as §1
Staphylococcus aureus [13] = experiment: Growth inhibition of Staphylococcus aureus NCIM 2010 at 30 ug/ml measured after 12 hrs relative to control; conditions: NCIM 2010, 12 h, read-out: GI; summary of the method: as §1
Bacillus subtilis [14] = experiment: Growth inhibition of Bacillus subtilis NCIM 2079 at 30 ug/ml measured after 12 hrs relative to control; conditions: NCIM 2079, 12 h, read-out: GI; summary of the method: as §1
Bacillus subtilis [15] = experiment: Growth inhibition of Bacillus subtilis NCIM 2079 at 3 ug/ml measured after 12 hrs relative to control; conditions: NCIM 2079, 12 h, read-out: GI; summary of the method: as §1
Escherichia coli [16] = experiment: Growth inhibition of Escherichia coli NCIM 2688 at 3 ug/ml measured after 8 hrs relative to control; conditions: NCIM 2688, 8 h, read-out: GI; summary of the method: as §1
Escherichia coli [17] = experiment: Antibacterial activity against Escherichia coli NCIM 2688 measured after 8 hrs; conditions: NCIM 2688, 8 h; summary of the method: as §1
Pseudomonas fluorescens [18] = experiment: Growth inhibition of Pseudomonas fluorescens NCIM 2036 at 3 ug/ml measured after 8 hrs relative to control; conditions: NCIM 2036, 8 h, read-out: GI; summary of the method: as §1
Escherichia coli [19] = experiment: Growth inhibition of Escherichia coli NCIM 2688 at 10 ug/ml measured after 8 hrs relative to control; conditions: NCIM 2688, 8 h, read-out: GI; summary of the method: as §1
Candida albicans = experiment: Antifungal activity against Candida albicans NCIM 3471 by standard agar method; summary of the method: as §2
[20] = system: Mycobacterium tuberculosis; experiment: Growth inhibition of Mycobacterium bovis BCG ATCC 35743 at dormant stage at 30 ug/ml measured after 12 days by nitrate reductase dye based two fold dilution method relative to control; conditions: BCG str. ATCC 35743, 288 h, read-out: GI; summary of the method: as §3
Pseudomonas fluorescens [21] = experiment: Antibacterial activity against Pseudomonas fluorescens NCIM 2036 measured after 8 hrs; conditions: NCIM 2036, 8 h; summary of the method: as §1
[22] = Antifungal activity against Cryptococcus neoformans NCIM 576 by standard agar method; summary of the method: as §2
[23] = system: Mycobacterium tuberculosis; experiment: Growth inhibition of Mycobacterium bovis BCG ATCC 35743 at dormant stage at 10 ug/ml measured after 12 days by nitrate reductase dye based two fold dilution method relative to control; conditions: BCG str. ATCC 35743, 288 h, read-out: GI; summary of the method: as §3
[24] = system: Mycobacterium tuberculosis; experiment: Growth inhibition of Mycobacterium bovis BCG ATCC 35743 at dormant stage at 3 ug/ml measured after 12 days by nitrate reductase dye based two fold dilution method relative to control; conditions: BCG str. ATCC 35743, 288 h, read-out: GI; summary of the method: as §3
Escherichia coli [25] = experiment: Growth inhibition of Escherichia coli NCIM 2688 at 30 ug/ml measured after 8 hrs relative to control; conditions: NCIM 2688, 8 h, read-out: GI; summary of the method: as §1

| Structure (SMILES) | MIC (Bacillus subtilis [1]) | MIC (Aspergillus niger) | IC50 [2] | IC90 [2] | MIC (Staphylococcus aureus [3]) | inhibition of growth at 10 µg/mL (Bacillus subtilis [4]) | IC50 [5] | IC90 [5] | IC50 [6] | IC90 [6] | inhibition of growth at 10 µg/mL (Staphylococcus aureus [7]) | MIC [8] | inhibition of growth at 10 µg/mL (Pseudomonas fluorescens [9]) | IC50 [10] | IC90 [10] | MIC (Aspergillus flavus) | inhibition of growth at 30 µg/mL (Pseudomonas fluorescens [11]) | inhibition of growth at 3 µg/mL (Staphylococcus aureus [12]) | inhibition of growth at 30 µg/mL (Staphylococcus aureus [13]) | inhibition of growth at 30 µg/mL (Bacillus subtilis [14]) | also measured |
| --- | --- | --- | --- | --- | --- | --- | --- | --- | --- | --- | --- | --- | --- | --- | --- | --- | --- | --- | --- | --- | --- |
| O=C1NC(=S)S/C1=C\c1cc2ccccc2nc1Cl | > 30 µg/mL | 100 µg/mL (≈ 326 µM) | > 30 µg/mL | > 30 µg/mL | > 30 µg/mL | 0.915% | > 30 µg/mL | > 30 µg/mL | > 30 µg/mL | > 30 µg/mL | -21.3% | 100 µg/mL (≈ 326 µM) | -9.65% | > 30 µg/mL | > 30 µg/mL | 150 µg/mL (≈ 489 µM) | 5.4% | -15.7% | -28.2% | 0.707% | inhibition of growth at 3 µg/mL (Bacillus subtilis [15]): 7.53%; inhibition of growth at 3 µg/mL (Escherichia coli [16]): -40.6%; MIC (Escherichia coli [17]): > 30 µg/mL; inhibition of growth at 3 µg/mL (Pseudomonas fluorescens [18]): -17.5%; inhibition of growth at 10 µg/mL (Escherichia coli [19]): -14.7%; MIC (Candida albicans): 150 µg/mL (≈ 489 µM); inhibition of growth at 30 µg/mL [20]: -43.1%; MIC (Pseudomonas fluorescens [21]): > 30 µg/mL; MIC [22]: 50 µg/mL (≈ 163 µM); inhibition of growth at 10 µg/mL [23]: -22.1%; inhibition of growth at 3 µg/mL [24]: -80.1%; inhibition of growth at 30 µg/mL (Escherichia coli [25]): -28.5% |
| COc1ccc2nc(Cl)c(/C=C3\SC(=S)N(CCC(=O)O)C3=O)cc2c1 | > 30 µg/mL | 175 µg/mL (≈ 428 µM) | > 30 µg/mL | > 30 µg/mL | > 30 µg/mL | -1.08% | > 30 µg/mL | > 30 µg/mL | > 30 µg/mL | > 30 µg/mL | -21.7% | 175 µg/mL (≈ 428 µM) | -17% | > 30 µg/mL | > 30 µg/mL | 100 µg/mL (≈ 245 µM) | -27.3% | -2.06% | -16.1% | -3.99% | inhibition of growth at 3 µg/mL (Bacillus subtilis [15]): -6.61%; inhibition of growth at 3 µg/mL (Escherichia coli [16]): 20.7%; MIC (Escherichia coli [17]): > 30 µg/mL; inhibition of growth at 3 µg/mL (Pseudomonas fluorescens [18]): -4.49%; inhibition of growth at 10 µg/mL (Escherichia coli [19]): 14.4%; MIC (Candida albicans): 125 µg/mL (≈ 306 µM); inhibition of growth at 30 µg/mL [20]: 27.2%; MIC (Pseudomonas fluorescens [21]): > 30 µg/mL; MIC [22]: 150 µg/mL (≈ 367 µM); inhibition of growth at 10 µg/mL [23]: 27.2%; inhibition of growth at 3 µg/mL [24]: 25.4%; inhibition of growth at 30 µg/mL (Escherichia coli [25]): 13.5% |

From ChEMBL document CHEMBL3877264, “Quinolidene-rhodanine conjugates: Facile synthesis and biological evaluation” (Eur J Med Chem, 2017)
